# Several values for one entry are separate records, joined by “and”; a condition that tells them apart may be missing. Identical values can stand only once. Like-named read-outs stand apart in the source and are kept apart here.
# Experiments:
# [1] = tested on: voltage-gated Na+ channels in CAD cells; assay: Frequency; type: cell-based; conditions: 10 Hz; for Pulse in the train at which use-dependent block was first observed: 30-pulse train
# Summary of the method: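 CAD cells were whole-cell clamped at −80 mV and given a train of 30 pulses (20 ms to −10 mV) at 10 Hz, with test compound (100, 8.5 or 15 μM) or control. Available current was the peak at pulse N divided by the pulse 1 peak. 5–7 cells per condition, averaged ± SEM.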
# [2] = tested on: voltage-gated Na+ channels in CAD cells; assay: Development of inhibition/slow inactivation of Na+ currents in CAD cells; type: cell-based; conditions: vehicle 0.52 ± 0.09
# [3] = tested on: voltage-gated Na+ channels in CAD cells; assay: Recovery of Na+ channels from inactivation/block in CAD cells; type: cell-based; conditions: vs control
# Summary of the method: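 CAD cells under whole-cell clamp, test compound (100, 8.5 or 15 μM) or control. Cells were held at −120 mV and depolarized to 0 mV, for 5 s (slow inactivation) or a 10 ms prepulse. They were then returned to −120 mV for a variable recovery interval before a test step to 0 mV. Sweeps ran at 0.5 Hz for short recoveries and slower for longer ones.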
# [4] = tested on: voltage-gated Na+ channels in CAD cells; conditions: earlier study; cited from earlier work
# [5] = tested on: voltage-gated Na+ channels in CAD cells; conditions: 30 μM; cited from earlier work
# [6] = tested on: voltage-gated Na+ channels in CAD cells; type: cell-based; conditions: for Maximal fraction of current unavailable by depolarization: 20 mV, control 0.42 ± 0.02
# [7] = tested on: voltage-gated Na+ channels in CAD cells; type: cell-based
# Summary of the method: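 Steady-state fast inactivation in whole-cell clamped CAD cells used a 500 ms conditioning pulse. Test compound ranged 0.3–500 μM; control was DMSO vehicle. Recordings were taken 3–4 min after break-in and compared with drug-free cells. V1/2 and k came from single Boltzmann fits of each recording, averaged as mean ± SEM. n = 7 for V1/2, n = 6 for τinact. Student's t-test vs DMSO.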
# [8] = tested on: tibial-nerve injury (TNI) mechanical hypersensitivity; assay: Tibial-nerve injury; type: in vivo, Sprague–Dawley rats; conditions: rats, 10 mg/kg i.p.
# [9] = tested on: formalin-induced pain, chronic (late-phase) inflammatory pain; assay: Formalin-induced pain model; type: in vivo; conditions: mouse, i.p., the lower the percent the more effective the compound
# [10] = tested on: site 2 sodium channel; assay: Site 2 sodium channel binding; conditions: 10 μM, Cerep, data not shown
# [11] = tested on: E18 rat cortical neurons; assay: KCl-induced Ca2+ influx, Fura-2 imaging; type: cell-based; conditions: 100 μM, 46.5 mM KCl
smiles,measurement,setting,value
"COC[C@@H](NC(C)=O)C(=O)NCc1ccccc1 [(R)-4, Lacosamide, reference compound]",Peak current lower than control at the last pulse (pulse 30),[1]; 100 μM,~ 9%
same,Pulse in the train at which use-dependent block was first observed,[1]; 100 μM,~19 pulse
same,Fraction of current available at 8 s prepulse duration,[2]; 100 μM,0.32 ± 0.01
same,Time course of recovery from the 10-ms depolarization,[3]; 100 μM,not different from control
same,Recovery kinetics after 5 s depolarization (slow inactivation induced),"[3]; 100 μM, significant between 100–512 ms",slowed recovery kinetics
same,Inhibition of peak Na+ currents,[4],~ 40%
same,Shift in V1/2 of fast inactivation,[5],0.7 mV
COC[C@@H](NC(C)=O)C(=O)NCc1ccc(OCc2cccc(F)c2)cc1 [(R)-7],Fraction of current available at −50 mV,"[6]; 30 μM, vs cells without drug",significantly decreased the fraction of current available
same,Maximal fraction of current unavailable by depolarization,[6]; 30 μM,0.91 ± 0.01
same,Time constant for inactivation (τinact),"[7]; 0.3 μM, DMSO 1.32 ± 0.12 ms",0.73 ± 0.05 ms
same,Shift in V1/2 of fast inactivation in the hyperpolarizing direction,[7]; 30 μM,~ 21.4 mV and 21.4 mV
same,V1/2 value for fast inactivation,"[7]; 30 μM, DMSO −63.2 ± 0.9 mV",−84.6 ± 1.2 mV
same,Peak current lower than control at the last pulse (pulse 30),[1]; 8.5 μM,40%
same,Pulse in the train at which use-dependent block was first observed,[1]; 8.5 μM,3 pulse
same,Fraction of current available at 8 s prepulse duration,[2]; 8.5 μM,0.20 ± 0.04
same,Time course of recovery from the 10-ms depolarization,[3]; 8.5 μM,slight slowing
same,Recovery kinetics after 5 s depolarization (slow inactivation induced),"[3]; 8.5 μM, significant between 100 ms to 2 s",slowed recovery kinetics
same,Reversal of tactile hypersensitivity,"[8]; 14 days after TNI, 1 hour after administration",~ 90%
same,Mechanical withdrawal thresholds 24 hours after injection,"[8]; four weeks after TNI, 24 hours",returned to pre-drug levels
same,"Protection vs control, chronic (late-phase) inflammatory pain",[9]; 15 mg/kg,44%
COC[C@@H](NC(C)=O)C(=O)NCc1ccc(COc2ccccc2F)cc1 [(R)-10],Fold lower IC50 for slow inactivation compared with (R)-4 (85 μM),[6],16 fold
same,Maximal fraction of current unavailable by depolarization,[6]; 100 μM,0.90 ± 0.007
same,Shift in V1/2 of fast inactivation in the hyperpolarizing direction,[7]; 100 μM,17.6 mV
same,"Displacement, site 2 sodium channel binding",[10],31–46%
COC[C@@H](NC(C)=O)C(=O)NCc1ccc(-c2cccc(F)c2)cc1 [(R)-11],Maximal fraction of current unavailable by depolarization,[6]; 30 μM,0.94 ± 0.004
same,Shift in V1/2 of fast inactivation in the hyperpolarizing direction,[7]; 30 μM,8.0 mV
same,Peak current lower than control at the last pulse (pulse 30),[1]; 15 μM,45%
same,Pulse in the train at which use-dependent block was first observed,[1]; 15 μM,3 pulse
same,Fraction of current available at 8 s prepulse duration,[2]; 15 μM,0.12 ± 0.04
same,Time course of recovery from the 10-ms depolarization,[3]; 15 μM,not different from control
same,Recovery kinetics after 5 s depolarization (slow inactivation induced),"[3]; 15 μM, significant between 100 ms to 2 s",slowed recovery kinetics
same,"Protection vs control, chronic (late-phase) inflammatory pain",[9]; 12 mg/kg,97%
same,"Displacement, site 2 sodium channel binding",[10],31–46%
COC[C@H](NC(C)=O)C(=O)NCc1ccccc1 [(S)-4],Inhibition of Ca2+ amplitude (KCl-induced Ca2+ influx),[11],13.74 ± 1.26%
same,Inhibition of peak Na+ currents,[4],no inhibition
COC[C@H](NC(C)=O)C(=O)NCc1ccc(OCc2cccc(F)c2)cc1 [(S)-7],Fraction of current available at −50 mV,[6]; 500 μM (highest dose),reduced the available current but not to the extent observed with (R)-7
same,Potential above which (more depolarized) slow inactivation was observed,[6]; 5 s conditioning prepulses,> −80 mV
same,Maximal fraction of current unavailable by depolarization,[6]; 500 μM,0.76 ± 0.02
same,Shift in V1/2 of fast inactivation in the hyperpolarizing direction,[7]; 500 μM,19.9 mV
